Assay results taken from ChEMBL document CHEMBL3877280, “Discovery of novel rivastigmine-hydroxycinnamic acid hybrids as multi-targeted agents for Alzheimer's disease” (Eur J Med Chem, 2017).
Activity calls are given as the source filed them. No cut-off for these calls is given here.

Assays:
[1] = target: Cholinesterase (Homo sapiens) (UniProt P06276); assay: Inhibition of BuChE (unknown origin) at 1 uM using acetylthiocholine iodide as substrate preincubated for 60 mins followed by substrate addition measured after 5 mins by Ellman's method relative to control
In short: (§1)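 Ellman method at 37 °C. BuChE stock made in 0.1% gelatin, diluted to 0.13-0.100 AU/min. Enzyme preincubated with compound for 60 min in 0.1 M phosphate pH 8.0 with 40 µM DTNB, then 20 µM acetylthiocholine iodide added. A412 rate followed for 5 min against an enzyme-free blank; triplicates; percent inhibition from rates.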

[2] = target: Cholinesterase (Homo sapiens) (UniProt P06276); assay: Inhibition of BuChE (unknown origin) at 5 uM using acetylthiocholine iodide as substrate preincubated for 60 mins followed by substrate addition measured after 5 mins by Ellman's method relative to control; in short: as §1
[3] = Antioxidant activity assessed as DPPH radical scavenging activity at 10 uM incubated under dark condition for 60 mins by spectrophotometric method relative to control; type: functional
In short: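 DPPH scavenging: compound at 10 µM final added to DPPH in ethanol (100 µM final), kept in dark at 25-26 °C for 60 min under dim light. Absorbance read at 517 nm. Capacity = (A1 − A2)/A1 × 100%, with A1 the control absorbance.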

[4] = target: Amyloid-beta precursor protein (Homo sapiens) (UniProt P05067); assay: Inhibition of HFIP-pretreated amyloid beta (1 to 42) (unknown origin) self-induced aggregation at 10 uM after 24 hrs by thioflavin-T fluorescence assay relative to control
Mus musculus [5] = organism: Mus musculus; assay: Cytotoxicity against mouse HT22 cells assessed as reduction in cell viability at 10 uM after 24 hrs by MTT assay; type: toxicity, cell-based; conditions: ht-22, 24 h
In short: (§2)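 HT22 cells grown in DMEM + 10% FBS at 37 °C, 5% CO2, seeded at 10,000 cells/well. Exposed to compound for 24 h; vehicle-only controls. Viability by MTT, mean ± SEM, n = 6.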

Mus musculus [6] = organism: Mus musculus; assay: Cytotoxicity against mouse HT22 cells assessed as reduction in cell viability at 100 uM after 24 hrs by MTT assay; type: toxicity, cell-based; conditions: ht-22, 24 h; in short: as §2
[7] = Cytoprotective activity against glutamate-induced cell death in mouse HT22 cells assessed as cell viability at 10 to 30 uM preincubated for 30 mins followed by H2O2 addition measured after 24 hrs by MTT assay; type: functional, HT-22
In short: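 HT22 cells (DMEM/10% FBS, 10,000 cells/well) pretreated with compound for 30 min, then 2 mM glutamate for 24 h. Viability by MTT; vehicle controls; mean ± SEM, n = 6.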

HT-22 = assay: Cytoprotective activity against H2O2-induced cell death in mouse HT22 cells assessed as increase in cell viability at 10 to 30 uM preincubated for 30 mins followed by H2O2 addition measured after 24 hrs by MTT assay; type: functional, cell-based
In short: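 HT22 cells (DMEM/10% FBS, 10,000 cells/well) pretreated with compound for 30 min, then 500 µM H2O2 for 24 h. Viability by MTT; vehicle controls; mean ± SEM, n = 6.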

[8] = Copper chelating activity assessed as Cu2+-compound complex formation by measuring bathochromic shift at 10 uM after 30 mins by UV-Visible spectrometric method
In short: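 CuCl2 in water and compound (methanol stock diluted in PBS) brought up in absolute ethanol. Mixture stood 30 min at room temperature, then absorption spectrum recorded at room temperature.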

Cholinesterase (Homo sapiens), sequence (P06276 whole entry): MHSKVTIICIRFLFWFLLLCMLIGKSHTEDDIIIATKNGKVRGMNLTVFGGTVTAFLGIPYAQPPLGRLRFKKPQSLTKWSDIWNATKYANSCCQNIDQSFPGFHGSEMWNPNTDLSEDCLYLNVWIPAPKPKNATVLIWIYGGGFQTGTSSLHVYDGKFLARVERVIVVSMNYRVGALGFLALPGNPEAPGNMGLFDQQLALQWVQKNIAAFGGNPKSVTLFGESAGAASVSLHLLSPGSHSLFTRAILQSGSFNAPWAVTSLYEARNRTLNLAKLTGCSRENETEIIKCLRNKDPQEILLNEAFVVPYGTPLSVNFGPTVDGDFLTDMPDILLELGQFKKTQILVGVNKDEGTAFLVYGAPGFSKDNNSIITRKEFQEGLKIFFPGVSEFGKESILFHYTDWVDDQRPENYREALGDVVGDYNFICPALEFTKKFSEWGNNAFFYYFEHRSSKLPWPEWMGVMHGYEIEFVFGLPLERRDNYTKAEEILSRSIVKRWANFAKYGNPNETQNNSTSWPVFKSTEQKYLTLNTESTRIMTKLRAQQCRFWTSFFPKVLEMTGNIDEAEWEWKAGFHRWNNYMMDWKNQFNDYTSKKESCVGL
Amyloid-beta precursor protein (Homo sapiens), sequence (P05067 whole entry): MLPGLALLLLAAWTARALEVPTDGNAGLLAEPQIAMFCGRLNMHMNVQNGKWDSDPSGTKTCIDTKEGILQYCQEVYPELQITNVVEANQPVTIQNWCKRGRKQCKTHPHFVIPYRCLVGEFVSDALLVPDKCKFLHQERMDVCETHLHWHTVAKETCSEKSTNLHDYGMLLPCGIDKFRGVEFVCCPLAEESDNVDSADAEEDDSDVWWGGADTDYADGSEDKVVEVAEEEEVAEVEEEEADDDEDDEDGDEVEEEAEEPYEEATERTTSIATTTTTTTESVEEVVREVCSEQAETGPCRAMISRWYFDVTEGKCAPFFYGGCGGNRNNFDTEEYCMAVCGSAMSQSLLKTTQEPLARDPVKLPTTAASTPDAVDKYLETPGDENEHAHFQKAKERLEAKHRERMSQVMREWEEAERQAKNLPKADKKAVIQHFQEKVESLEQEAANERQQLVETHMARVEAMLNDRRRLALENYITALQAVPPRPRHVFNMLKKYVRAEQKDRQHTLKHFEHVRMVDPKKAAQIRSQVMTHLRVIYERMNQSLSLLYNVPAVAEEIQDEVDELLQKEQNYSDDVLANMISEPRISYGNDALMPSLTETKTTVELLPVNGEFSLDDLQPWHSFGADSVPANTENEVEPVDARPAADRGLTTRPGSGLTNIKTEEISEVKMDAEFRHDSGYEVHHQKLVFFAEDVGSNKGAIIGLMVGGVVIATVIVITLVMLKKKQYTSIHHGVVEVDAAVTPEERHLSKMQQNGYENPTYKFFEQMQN

SMILES | inhibition [1] [%] | inhibition [2] [%] | Activity [3] [%] | inhibition [4] [%] | Activity (Mus musculus [5]) | Activity (Mus musculus [6]) | Activity [7] [%] | Activity (HT-22) | Activity [8]
CCN(C)C(=O)Nc1cccc(NC(=O)/C=C/c2ccc(O)c(O)c2)c1 | 13.8 | 24.4 | 64.7 | 82.5 | Non-Toxic | Toxic | 56.9 | Active | 
CCN(C)C(=O)Oc1cccc(CNC(=O)/C=C/c2ccc(O)c(O)c2)c1 | 80.8 | 97 | 69.7 | 77.6 | Non-Toxic | Toxic |  | Active | 
COc1cc(/C=C/C(=O)O)ccc1O |  |  | 19.9 |  |  |  |  |  | 
Nc1c(/N=N/c2ccc(-c3ccc(/N=N/c4cc(S(=O)(=O)O)c5ccccc5c4N)cc3)cc2)cc(S(=O)(=O)O)c2ccccc12 |  |  |  | 86.5 |  |  |  |  | 
CCN(C)C(=O)Oc1cccc(CCNC(=O)/C=C/c2ccc(O)c(OC)c2)c1 | 72.3 | 96.6 | 18.1 | 2.2 | Non-Toxic | Toxic |  | Active | 
CCN(C)C(=O)Oc1cccc(NC(=O)/C=C/c2ccc(O)c(OC)c2)c1 | 98 | 98.3 | 19.5 | 13.2 | Non-Toxic | Toxic |  | Active | 
CCN(C)C(=O)Oc1cccc(CCNC(=O)/C=C/c2ccc(O)c(O)c2)c1 | 76.3 | 92 | 51.7 | 85.3 | Non-Toxic | Toxic |  | Active | Active
CCN(C)C(=O)Nc1cccc(NC(=O)/C=C/c2ccc(O)c(OC)c2)c1 | 19.4 | 36.6 | 24.1 | 2.2 | Non-Toxic | Toxic |  | Active | 
CCN(C)C(=O)Oc1cccc(CNC(=O)/C=C/c2ccc(O)c(OC)c2)c1 | 87.9 | 97.9 | 17.9 | 3.2 | Non-Toxic | Toxic |  |  | 
CCN(C)C(=O)Oc1cccc(NC(=O)/C=C/c2ccc(O)c(O)c2)c1 | 49.6 | 91 | 37 | 73.2 | Non-Toxic | Toxic | 52.9 | Active | 
O=C(O)/C=C/c1ccc(O)c(O)c1 |  |  | 64.6 |  |  |  |  |  | 
CCN(C)C(=O)Oc1cccc([C@H](C)N(C)C)c1 | 61 | 93 |  |  |  |  |  |  | 
